Source: ChEMBL document CHEMBL1759942, “Synthesis and biological activity of 2-(bis((1,3,4-oxadiazolyl/1,3,4-thiadiazolyl)methylthio)methylene)malononitriles” (2011)
Converted amounts (≈) assume the structure as drawn.

How the values were obtained:
Type in all cases: functional
Curvularia lunata [1] = assay: Antifungal activity against Curvularia lunata assessed as zone of inhibition at 200 ug/ml after 48 hrs by disc diffusion method; details: read-out: DIZ
Method in brief: (§1)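 Fungi were grown on potato dextrose agar at 25 °C for 3 days, and spore suspensions were adjusted to 10⁶ spores/ml. In the disc diffusion test, inoculated plates received 6 mm paper discs moistened with compound in DMSO at 100 or 200 per disc. Plates were incubated at 37 °C, and inhibition zone diameter was read at 48 h. Ketoconazole was the standard.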

Klebsiella pneumoniae [2] = assay: Antibacterial activity against Klebsiella pneumoniae assessed as zone of inhibition at 200 ug/ml after 24 hrs by disc diffusion method; details: read-out: DIZ
Method in brief: (§2)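 Agar disc diffusion on nutrient agar plates pre-inoculated separately with each bacterium. Sterile 6 mm paper discs were moistened with compound solution in DMSO at 100 or 200 per disc and placed on the plates. Plates were incubated at 37 °C, and growth-inhibition zone diameter was measured after 24 h. Chloramphenicol served as the reference drug.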

Escherichia coli [3] = assay: Antibacterial activity against Escherichia coli assessed as zone of inhibition at 100 ug/ml after 24 hrs by disc diffusion method; details: read-out: DIZ; method in brief: as §2
Aspergillus niger [4] = assay: Antifungal activity against Aspergillus niger assessed as zone of inhibition at 100 ug/ml after 48 hrs by disc diffusion method; details: read-out: DIZ; method in brief: as §1
Escherichia coli [5] = assay: Antibacterial activity against Escherichia coli assessed as zone of inhibition at 200 ug/ml after 24 hrs by disc diffusion method; details: read-out: DIZ; method in brief: as §2
Bacillus subtilis [6] = assay: Antibacterial activity against Bacillus subtilis assessed as zone of inhibition at 200 ug/ml after 24 hrs by disc diffusion method; details: read-out: DIZ; method in brief: as §2
Aspergillus niger [7] = assay: Antifungal activity against Aspergillus niger assessed as zone of inhibition at 200 ug/ml after 48 hrs by disc diffusion method; details: read-out: DIZ; method in brief: as §1
Staphylococcus aureus [8] = assay: Antibacterial activity against Staphylococcus aureus assessed as zone of inhibition at 100 ug/ml after 24 hrs by disc diffusion method; details: read-out: DIZ; method in brief: as §2
Curvularia lunata [9] = assay: Antifungal activity against Curvularia lunata assessed as zone of inhibition at 100 ug/ml after 48 hrs by disc diffusion method; details: read-out: DIZ; method in brief: as §1
[10] = tested on: Radical scavenging activity; assay: Antioxidant activity against DPPH free radical scavenging activity at 100 uM after 20 mins by spectrophotometric analysis at pH 7.5
Method in brief: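 DPPH assay: compound solutions at 100 were added to DPPH at 100 in dioxane/methanol and held at ambient temperature for 20 min. Absorbance was read at 517 nm, and the test–control difference was expressed as percent DPPH radical scavenging.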

Fusarium solani [11] = assay: Antifungal activity against Fusarium solani assessed as zone of inhibition at 100 ug/ml after 48 hrs by disc diffusion method; details: read-out: DIZ; method in brief: as §1
Fusarium solani [12] = assay: Antifungal activity against Fusarium solani assessed as zone of inhibition at 200 ug/ml after 48 hrs by disc diffusion method; details: read-out: DIZ; method in brief: as §1
[13] = Antioxidant activity against nitric oxide scavenging activity at 100 uM after 120 mins by spectrophotometric analysis at pH 7.4
Method in brief: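 Nitric oxide scavenging: test compounds at 100 in dioxane/methanol were incubated at 25 °C for 120 min, with a solvent-only control. At intervals, 0.5 ml samples were mixed with an equal volume of Griess reagent (1% sulfanilamide, 0.1% N-naphthylethylenediamine dihydrochloride, 2% o-phosphoric acid). Absorbance of the azo chromophore was then measured.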

Klebsiella pneumoniae [14] = assay: Antibacterial activity against Klebsiella pneumoniae assessed as zone of inhibition at 100 ug/ml after 24 hrs by disc diffusion method; details: read-out: DIZ; method in brief: as §2
Staphylococcus aureus [15] = assay: Antibacterial activity against Staphylococcus aureus assessed as zone of inhibition at 200 ug/ml after 24 hrs by disc diffusion method; details: read-out: DIZ; method in brief: as §2
Bacillus subtilis [16] = assay: Antibacterial activity against Bacillus subtilis assessed as zone of inhibition at 100 ug/ml after 24 hrs by disc diffusion method; details: read-out: DIZ; method in brief: as §2
Bacillus subtilis [17] = assay: Antibacterial activity against Bacillus subtilis after 24 hrs by microdilution method
Method in brief: (§3)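 MIC by microdilution susceptibility testing in tubes. Incubation was at 36 °C for 24 h (bacteria) or 48 h (fungi). MIC was recorded as the lowest compound concentration giving no turbidity, i.e. no visible growth. Chloramphenicol was the antibacterial reference and ketoconazole the antifungal standard.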

Klebsiella pneumoniae [18] = assay: Antibacterial activity against Klebsiella pneumoniae after 24 hrs by microdilution method; method in brief: as §3
Staphylococcus aureus [19] = assay: Antibacterial activity against Staphylococcus aureus after 24 hrs by microdilution method; method in brief: as §3
Escherichia coli [20] = assay: Antibacterial activity against Escherichia coli after 24 hrs by microdilution method; method in brief: as §3
Curvularia lunata [21] = assay: Antifungal activity against Curvularia lunata after 48 hrs by microdilution method; method in brief: as §3
Aspergillus niger [22] = assay: Antifungal activity against Aspergillus niger after 48 hrs by microdilution method; method in brief: as §3
Fusarium solani [23] = assay: Antifungal activity against Fusarium solani after 48 hrs by microdilution method; method in brief: as §3

MIC (Bacillus subtilis [17]) [µg/mL]	MIC (Klebsiella pneumoniae [18]) [µg/mL]	MIC (Staphylococcus aureus [19]) [µg/mL]	MIC (Escherichia coli [20]) [µg/mL]	SMILES	zone of inhibition at 200 µg/mL (Curvularia lunata [1]) [mm]	zone of inhibition at 200 µg/mL (Klebsiella pneumoniae [2]) [mm]	zone of inhibition at 100 µg/mL (Escherichia coli [3]) [mm]	zone of inhibition at 100 µg/mL (Aspergillus niger [4]) [mm]	zone of inhibition at 200 µg/mL (Escherichia coli [5]) [mm]	zone of inhibition at 200 µg/mL (Bacillus subtilis [6]) [mm]	zone of inhibition at 200 µg/mL (Aspergillus niger [7]) [mm]	zone of inhibition at 100 µg/mL (Staphylococcus aureus [8]) [mm]	zone of inhibition at 100 µg/mL (Curvularia lunata [9]) [mm]	inhibition [10] [%]	zone of inhibition at 100 µg/mL (Fusarium solani [11]) [mm]	zone of inhibition at 200 µg/mL (Fusarium solani [12]) [mm]	inhibition [13] [%]	zone of inhibition at 100 µg/mL (Klebsiella pneumoniae [14]) [mm]	zone of inhibition at 200 µg/mL (Staphylococcus aureus [15]) [mm]	zone of inhibition at 100 µg/mL (Bacillus subtilis [16]) [mm]	other results
–	–	–	–	N#CC(C#N)=C(SCc1nnc(-c2ccccc2)o1)SCc1nnc(-c2ccccc2)o1	17	12	8	12	10	16	14	12	15	63.5	18	21	65.4	9	14	12	–
100 (≈ 204 µM)	200 (≈ 408 µM)	200 (≈ 408 µM)	200 (≈ 408 µM)	N#CC(C#N)=C(SCc1nnc(-c2ccccc2)s1)SCc1nnc(-c2ccccc2)s1	28	24	21	21	24	27	24	24	26	26.3	25	28	25.8	23	26	23	MIC (Curvularia lunata [21]): 100 µg/mL (≈ 204 µM); MIC (Aspergillus niger [22]): 100 µg/mL (≈ 204 µM); MIC (Fusarium solani [23]): 100 µg/mL (≈ 204 µM)
50 (≈ 89.4 µM)	200 (≈ 357 µM)	100 (≈ 179 µM)	200 (≈ 357 µM)	N#CC(C#N)=C(SCc1nnc(-c2ccc(Cl)cc2)s1)SCc1nnc(-c2ccc(Cl)cc2)s1	34	25	25	26	26	32	29	32	32	30.2	30	32	29.4	23	35	30	MIC (Curvularia lunata [21]): 50 µg/mL (≈ 89.4 µM); MIC (Aspergillus niger [22]): 100 µg/mL (≈ 179 µM); MIC (Fusarium solani [23]): 50 µg/mL (≈ 89.4 µM)
–	–	–	–	CCOC(=O)CSC(SCC(=O)OCC)=C(C#N)C#N	15	8	7	9	9	14	12	10	12	46.3	13	15	45.8	–	14	12	–

SMILES	MIC (Bacillus subtilis [17]) [µg/mL]	MIC (Klebsiella pneumoniae [18]) [µg/mL]	MIC (Staphylococcus aureus [19]) [µg/mL]	MIC (Escherichia coli [20]) [µg/mL]	zone of inhibition at 200 µg/mL (Curvularia lunata [1]) [mm]	zone of inhibition at 200 µg/mL (Klebsiella pneumoniae [2]) [mm]	zone of inhibition at 100 µg/mL (Escherichia coli [3]) [mm]	zone of inhibition at 100 µg/mL (Aspergillus niger [4]) [mm]	zone of inhibition at 200 µg/mL (Escherichia coli [5]) [mm]	zone of inhibition at 200 µg/mL (Bacillus subtilis [6]) [mm]	zone of inhibition at 200 µg/mL (Aspergillus niger [7]) [mm]	zone of inhibition at 100 µg/mL (Staphylococcus aureus [8]) [mm]	zone of inhibition at 100 µg/mL (Curvularia lunata [9]) [mm]	inhibition [10] [%]	zone of inhibition at 100 µg/mL (Fusarium solani [11]) [mm]	zone of inhibition at 200 µg/mL (Fusarium solani [12]) [mm]	inhibition [13] [%]	zone of inhibition at 100 µg/mL (Klebsiella pneumoniae [14]) [mm]	zone of inhibition at 200 µg/mL (Staphylococcus aureus [15]) [mm]	zone of inhibition at 100 µg/mL (Bacillus subtilis [16]) [mm]	other results
O=C(N[C@H](CO)[C@H](O)c1ccc([N+](=O)[O-])cc1)C(Cl)Cl [CHLORAMPHENICOL]	6.25 (≈ 19.3 µM)	12.5 (≈ 38.7 µM)	6.25 (≈ 19.3 µM)	6.25 (≈ 19.3 µM)	–	45	40	–	44	41	–	35	–	–	–	–	–	42	39	38	–
